“And” between values parts separate entries of the source, which are not always exact repeats. Equal entries are not always repeated. Where two headings read alike, the source gives them in different places.

One experiment deals with mouse AHR S359A. As to conditions: S359A in mouse AHR vs wild type; cited from earlier work.
Another experiment has as its system AHR1α. The following applies: AHR1α vs mouse AHR; cited from earlier work.
In another experiment the target is frog AHR1β A354S mutant (Xenopus laevis, UniProt Q4QY30, A354S). The experiment in a line: Transactivation. The format is cell-based. Put shortly: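 COS-7 cells (DMEM, 10% FBS, 37°, 5% CO2) were seeded at 30,000/well. After 24 h, triplicate wells were co-transfected with 50 ng AHR plasmid, 50 ng X. laevis ARNT1, 20 ng pGudLuc6.1 (mouse CYP1A1 enhancer, four XREs) and 3 ng pRL-TK, totalling 300 ng. Five hours later, cells received 0.5% DMSO or graded FICZ. Firefly/Renilla luciferase was read at 3 h, vehicle-subtracted and normalized to maximum. EC50 came from nonlinear regression (bottom 0, top 1). n=3-4.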

Experiment [1] deals with T1, frog AHR1β A354S/N325S mutant (Xenopus laevis, UniProt Q4QY30, A354S/N325S). Nature of the experiment: Transactivation. The format is cell-based.
Another experiment has as its target X. laevis AHR1β (Xenopus laevis, UniProt Q4QY30). The experiment in a line: Transactivation. The experiment is classed as cell-based. Put shortly:
(§1)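 Same COS-7 co-transfection: AHR construct, X. laevis ARNT1, pGudLuc6.1 firefly reporter and pRL-TK control, total DNA 300 ng, triplicate wells. Graded FICZ (0.5% DMSO vehicle) was added 5 hours post-transfection. Cells were lysed 3 hours after dosing for dual luciferase. Firefly/Renilla ratio, minus vehicle, was normalized to each AHR's maximum. EC50 came from non-linear regression with background 0 and maximum 1; 3-4 replicates.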

The target in a further experiment is frog AHR1β S294Q mutant (Xenopus laevis, UniProt Q4QY30, S294Q). Nature of the experiment: Transactivation. The experiment is classed as cell-based. Put shortly:
(§2)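 COS-7 cells in DMEM with 10% FBS (37°, 5% CO₂), 30,000/well, transfected 24 hours later in triplicate wells. Each well received 50 ng AHR construct, 50 ng X. laevis ARNT1, 20 ng pGudLuc6.1 (CYP1A1 enhancer, four XREs) and 3 ng pRL-TK, with empty vector to 300 ng. After 5 hours, graded TCDD was added (0.5% DMSO), and cells were lysed 18 hours later. EC50 came from regression of fractional firefly/Renilla response (vehicle-subtracted, max=1); n=3-4.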

For experiment [2], the target named is T2, frog AHR1β N325S mutant (Xenopus laevis, UniProt Q4QY30, N325S). Nature of the experiment: Velocity sedimentation analysis of [3H]TCDD binding. The following applies: 2 nM [3H]TCDD, 18 hr at 4° C, sucrose gradients.
For experiment [3], the target named is frog AHR1β KHSR mutant (R345K, D346H, T347S, G348R) (Xenopus laevis, UniProt Q4QY30, D346H/G348R/R345K/T347S). The experiment in a line: Transactivation. The format is cell-based.
The target of a further experiment is frog AHR1β S371T mutant (Xenopus laevis, UniProt Q4QY30, S371T). The experiment in a line: Transactivation. The format is cell-based. The gist of the method: as §2
The target of experiment [4] is frog AHR1β T256A/S263P mutant (Xenopus laevis, UniProt Q4QY30, S263P/T256A). Nature of the experiment: Transactivation. The format is cell-based. The gist of the method: as §2
Experiment [5] has as its target T1, frog AHR1β A354S/N325S mutant. The experiment in a line: Velocity sedimentation analysis of [3H]TCDD binding. The following applies: 2 nM [3H]TCDD, 18 hr at 4° C, sucrose gradients. The gist of the method:
(§3)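 They were incubated 18 hr at 4 °C with 2 nM [3H]TCDD, then run on sucrose gradients in a vertical rotor. Peak-fraction dpm minus unprogrammed-lysate dpm gave specific binding, expressed relative to wild-type AHR1β. AHR input was checked by western blot. Three replicates.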

The target in the next experiment is frog AHR1β S263P mutant (Xenopus laevis, UniProt Q4QY30, S263P). Nature of the experiment: Transactivation. The format is cell-based. The gist of the method:
as §2

Another experiment addresses frog AHR1β T256A mutant (Xenopus laevis, UniProt Q4QY30, T256A). The experiment in a line: Transactivation. The experiment is classed as cell-based. The gist of the method:
as §2

The target in experiment [6] is T2, frog AHR1β N325S mutant. Nature of the experiment: Transactivation. The format is cell-based.
Another experiment concerns frog AHR1β. The experiment in a line: Velocity sedimentation analysis of [3H]TCDD binding. More on the design: species or system Xenopus laevis. As to conditions: 2 nM [3H]TCDD, 18 hr at 4° C, sucrose gradients. Put shortly:
as §3

In the next experiment the target is mouse AHR^b-1 (Mus musculus, UniProt P30561). The experiment in a line: Transactivation. The format is cell-based.
In the next experiment the test system is AHR from the common tern. As to conditions: common tern AHR vs chicken AHR; cited from earlier work.
For the next experiment, the target named is frog AHR1β A370S mutant (Xenopus laevis, UniProt Q4QY30, A370S). Nature of the experiment: Transactivation. The format is cell-based.
Experiment [7] concerns chimeric AHR (frog AHR1β with mouse LBD). The experiment in a line: Velocity sedimentation analysis of [3H]TCDD binding. Details: species or system Xenopus laevis / mouse. The following applies: 2 nM [3H]TCDD, 18 hr at 4° C, sucrose gradients. The gist of the method: as §3
For another experiment, the system named is AHR1β. As to conditions: AHR1β vs mouse AHR; cited from earlier work.
The target of experiment [8] is chimeric frog AHR1β containing the mouse LBD (Xenopus laevis, UniProt P30561+Q4QY30). The experiment in a line: Transactivation. The format is cell-based. The gist of the method: as §1

As for `Clc1cc2c(cc1Cl)Oc1cc(Cl)c(Cl)cc1O2` [TCDD, 2,3,7,8-tetrachlorodibenzo-p-dioxin], the “reduction of TCDD binding” value in the experiment on mouse AHR S359A is on record as 40%. Also, the “fold lower TCDD affinity than mouse AHR” value in the experiment on AHR1α and with AHR1β was “more than 25 fold” throughout. Besides, the EC50 on frog AHR1β A354S mutant was 1.2 ± 0.4 nM; in [1] (EC50 for reporter gene induction, TCDD, (24 hr), COS-7 cells, A354S/N325S) it was 0.8 nM and 0.82 nM; on X. laevis AHR1β, 18.6 ± 4.7 nM; at frog AHR1β S294Q mutant, 25.9 ± 1.1 nM; in experiment [3] it was 23 nM; on frog AHR1β S371T mutant, 13.5 ± 3.3 nM. The EC50 was 20.6 ± 8 nM in [4]; 23.7 ± 8.8 nM on frog AHR1β S263P mutant; 23.1 nM on frog AHR1β T256A mutant; 5.7 ± 1.6 nM on frog AHR1β N325S mutant [6]; 0.5 ± 0.16 nM on mouse AHR^b-1; 1 ± 0.4 nM at frog AHR1β A370S mutant. The “fold greater TCDD responsiveness relative to AHR1β” value in experiment [1] (N325S/A354S vs wild type AHR1β) was roughly 23 fold; on frog AHR1β A370S mutant (A370S vs wild type AHR1β) it was 18.6 fold. In addition, the “TCDD binding (in words)” value was “greater TCDD binding than either A354S or A370S” on frog AHR1β N325S mutant [2], “approaching that of the chimera” in [5], “barely detectable” with frog AHR1β and “greatest TCDD binding” in experiment [7]. Further, the “fold greater TCDD responsiveness (EC50 decline) relative to AHR1β” value at frog AHR1β N325S mutant [6] (N325S vs wild type AHR1β) was 3 fold and 3.2 fold. In the experiment on AHR from the common tern, the “fold lower TCDD affinity than AHR from chicken” value is reported as 7 fold.
Take `O=Cc1c2[nH]c3ccccc3c2cc2[nH]c3ccccc3c12` [FICZ, 6-formylindolo[3,2b]carbazole]: the “FICZ responsiveness (in words)” value at frog AHR1β A354S mutant (A354S, 3 hr) is “restored responsiveness to a level comparable to the chimera”. In addition, the EC50 on frog AHR1β A354S mutant (read-out: EC50 for reporter gene induction, FICZ, (3 hr), COS-7 cells, A354S) worked out at 0.04 nM; at X. laevis AHR1β (read-out: EC50 for reporter gene induction, FICZ, (3 hr), COS-7 cells, AHR1β), 0.08 nM; in experiment [8] (read-out: EC50 for reporter gene induction, FICZ, (3 hr), COS-7 cells, chimera), 0.03 ± 0.01 nM; at frog AHR1β N325S mutant [6] (read-out: EC50 for reporter gene induction, FICZ, (3 hr), COS-7 cells, N325S), 0.07 nM; on frog AHR1β A370S mutant (read-out: EC50 for reporter gene induction, FICZ, (3 hr), COS-7 cells, A370S), 0.04 nM. In experiment [8] (chimera vs AHR1β, 3 hr), the “fold more responsive to FICZ than AHR1β” value was 2.7 fold. Also, the “fold increase in FICZ responsiveness” value on frog AHR1β N325S mutant [6] (N325S vs AHR1β, 3 hr) is “about 2 fold”; on frog AHR1β A370S mutant (A370S vs AHR1β, 3 hr), “about 2 fold”.

Values taken from article PMC3669666 (Biochemistry, 2013).
